# Source: PubChem (several laboratories)
# Shown are actives, neighbours in structure and some others; about 1.9% of the full set was active somewhere.
# UHRF1 MBD2 ctr: UHRF1 methylated DNA binding inhibitors, primary screen, counter-screen for MBD2 inhibitor project, biochemical, TR-FRET, human UHRF1, single concentration; UHRF1 binding to methylated oligo; inhibition, % at 4.4 µM; hit rate 0.75% among 370,000;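 note: UHRF1 SRA domain binding a hemimethylated CpG hairpin DNA probe; 0% = median of test compound wells and 100% = reference inhibitor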
# TDP2 inh: human TDP2 enzyme inhibitors, primary screen, biochemical, epi absorbance, recombinant enzyme | Tyrosyl-DNA phosphodiesterase 2 (Homo sapiens), O95551 | T5PNP hydrolysis, p-nitrophenol absorbance 415 nm | AID 720702, 2013 | hit rate 0.34% among 370,000 | inhibition, % at 12.8 µM;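 active = inhibition above the mean of all tested compounds plus 3 SD, set per campaign, cut at about 25% in these data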;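 note: 0% = DMSO with enzyme and 100% = buffer with substrate but no TDP2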
#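 System: recombinant human TDP2 / Amount: 120 nM TDP2 per well / Also added: 5 mM T5PNP chromogenic substrate / Doses: 12.8 µM single point, 1% DMSO / Incubation: 2 h at 37 °C / Detection: p-Nitrophenol epi absorbance / Evaluation: % inhibition relative to enzyme-containing and enzyme-free wells / Repeats: singlicate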
# LEDGF integ inh: blockers of LEDGF/p75-dependent integrase strand transfer – biochemical, TR-FRET, high throughput, primary screen. TR-FRET IN-LEDGF/p75 DNA integration, Eu/Cy5. inhibition, % at 3.7 µM. hit rate 0.64% among 370,000;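 active = inhibition above the screen-wide mean plus 3 SD, cut at about 13% in these data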;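 note: signal is the Cy5 over europium emission ratio at 671 and 618 nm; 0% = plate median of compound wells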
# MBD2 DNA inh: inhibitors of MBD2 binding to methylated DNA, primary screen, biochemical, TR-FRET, DNA-binding domain, human. AID 686964, 2013. inhibition, % at 4.4 µM. Methyl-CpG-binding domain protein 2 (Homo sapiens), Q9UBB5. hit rate 0.31% among 370,000. MBD2 binding to methylated oligonucleotide; in the data active = inhibition above about 13%
# Casp6 inh: human caspase-6 inhibitors, primary screen, biochemical, VEID-R110 fluorescence, single point, set 2. inhibition, % at 12.5 µM. AID 686996, 2013. P55212. purified caspase-6, Z-VEID-R110 cleavage fluorescence. hit rate 0.53% among 350,000;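 active = mean inhibition across replicates at least about 35%, with every replicate also reaching that limit, limit read from the data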;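 note: 0% = median of neutral control wells and 100% = no fluorescence left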
# NSD2 HMT inh: NSD2 histone methyltransferase inhibitors, primary screen, biochemical, AlphaScreen, single concentration, set 2. NSD2 peptide methylation, 120 min. inhibition, % at 12.5 µM. hit rate 0.54% among 310,000; in the data active = inhibition above about 50%
# UHRF1 ctr MBD2: UHRF1 methylated DNA binding inhibitors, counter-screen for MBD2 inhibitor project, biochemical, TR-FRET, human UHRF1; shares compounds with MBD2 DNA inh; UHRF1 binding to methylated oligonucleotide; inhibition, % at 4.4 µM; hit rate 25% among 1,000;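 note: UHRF1 SRA domain binding a labeled hemimethylated CpG hairpin DNA; 0% = vehicle only and 100% = reference inhibitor with vehicle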
# MBD2 DBD conf: inhibitors of MBD2 binding to methylated DNA, confirmation, biochemical, TR-FRET, DNA-binding domain, human; shares compounds with MBD2 DNA inh; TR-FRET MBD2-DBD binding to methylated oligonucleotide; inhibition, % at 4.4 µM; hit rate 26% among 1,000; AID 720531, 2013; in the data active = inhibition above about 14%
# Starred values were filed as active, the others as inactive; x = no result shown; ! = not confirmed by another sample. Cut-off read from the data, not from the text of the source, unless noted: active = inhibition above about 21%; inactive = the rest.
SMILES,UHRF1 MBD2 ctr,TDP2 inh,LEDGF integ inh,MBD2 DNA inh,Casp6 inh,NSD2 HMT inh,UHRF1 ctr MBD2,MBD2 DBD conf
CC(=O)Nc1ccc(C=NNc2ccc([N+](=O)[O-])cc2S(=O)(=O)Nc2ccccc2C(=O)O)cc1,1,-20,3,-5,20,-1,x,x
COc1ccccc1C#Cc1ccc([C@@H]2[C@@H](CO)N(C(=O)C3CCCC3)[C@H]2C#N)cc1,x,x,x,x,-2,x,x,x
CCCCNc1c(-c2ccc(OC)c(SC(C)CC)c2)nc2ccc(C)cn12 (stereo not drawn),-2,-3,1,14*!,5,0,9,3
O=C(C1COc2ccccc2O1)N1CCN(c2ccccc2)CC1 (stereo not drawn),4,2,0,0,x,3,x,x
C[C@@H]1CN([C@H](C)CO)S(=O)(=O)c2ccc(C#CCN(C)C)cc2O[C@@H]1CN(C)Cc1cccnc1,x,x,x,x,0,x,x,x
COc1cccc(NC(=S)N2CCN(Cc3ccccc3)CC2)c1,-6,-2,8,17*,x,17,4,2
COc1cc(-c2nnc(COC(=O)c3ccc(C)o3)o2)cc(OC)c1OC,39*,2,4,18*,35*,0,9,8
CN(C)C(=O)C[C@H]1CC[C@H]2[C@@H](COC[C@@H](O)CN2C(=O)C2CC2)O1,x,x,x,x,-1,x,x,x
C[C@H]1CN([C@@H](C)CO)C(=O)Cc2cc(NC(=O)C3CC3)ccc2O[C@H]1CN(C)Cc1ccc(Oc2ccccc2)cc1,2,-8,-1,17*,1,x,4,0
O=C(Nc1ccccc1Cl)c1ccn[nH]1,-2,3,-3,-1,x,0,x,x
O=C(NC1CCC1)[C@@H]1[C@@H](CO)[C@@H]2Cn3c(ccc(-c4ccccc4F)c3=O)[C@@H]2N1Cc1cocn1,x,x,x,x,-2,x,x,x
COc1ccc(Cn2c(=O)[nH]c3cc(OC)c(OC)cc3c2=O)cc1,31*,6,1,17*,-4,-2,6,3
Cc1noc(C)c1NC(=O)N(C)C[C@H]1Oc2ccc(NS(=O)(=O)c3c(C)noc3C)cc2CC(=O)N([C@@H](C)CO)C[C@H]1C,x,x,x,x,2,x,x,x
Nc1c2ccccc2nc2ccccc12,15,9,3,26*,-5,37,31*,37*
C#CCN(Cc1ccco1)C(=O)c1nnc2c3cc(OC)ccc3n(S(=O)(=O)c3ccc(OC)cc3)c2n1,1,1,-3,26*,-1,x,6,20*
COc1cccc(CNC(=O)C2(C)Oc3ccccc3NC2=O)c1 (stereo not drawn),2,-2,1,61*,x,-1,7,1
COC(=O)CCCCC1SCC2NC(=O)NC21 (stereo not drawn),1,5,1,0,3,-4,x,x
CCN1[C@@H]2Cn3c(ccc(-c4cccc(F)c4)c3=O)[C@H]1[C@@H](C(=O)NCC1CC1)[C@@H]2CO,x,x,x,x,2,x,x,x
COc1ccc(-c2[nH]nc3oc(=O)cc(C)c23)cc1,20,-8,-2,14*,x,-6,3,1
COC(=O)C[C@H]1C[C@H]2c3cc(NS(=O)(=O)c4ccc(OC)cc4)ccc3O[C@H]2[C@H](CO)O1,12,2,-2,21*,2,x,9,3
Cc1cc(Cl)c2oc(C(=O)N3CCOCC3)c(C)c2c1,-4,-5,1,0,2,-5,x,x
